Data published in ChEMBL document CHEMBL4706563, “Triphenylethylene analogues: Design, synthesis and evaluation of antitumor activity and topoisomerase inhibitors” (Eur J Med Chem, 2020).
Calls of active or inactive are those of the source. The rule behind the calls is not given here.

Assays:
UACC-257 = assay: Antiproliferative activity against human UACC-257 cells assessed as growth inhibition at 10 uM relative to control; format: functional; details: read-out: GI
Procedure, shortened: (§1)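 NCI 60 human tumour cell line panel screen. Compounds tested at a single dose and growth inhibition (%) determined for each line.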

UO-31 = assay: Antiproliferative activity against human UO-31 cells assessed as growth inhibition at 10 uM relative to control; format: functional; details: read-out: GI; procedure, shortened: as §1
NCI/ADR-RES = assay: Antiproliferative activity against human NCI/ADR-RES cells assessed as growth inhibition at 10 uM relative to control; format: functional; details: read-out: GI
Procedure, shortened: (§2)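 Single-dose screen run by the US National Cancer Institute across its 60-human tumour cell line panel. Each compound was tested at one concentration. Percent growth inhibition was recorded for each cell line.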

PC-3 = assay: Antiproliferative activity against human PC-3 cells assessed as growth inhibition at 10 uM relative to control; format: functional; details: read-out: GI; procedure, shortened: as §2
[1] = Antiproliferative activity against human CNS cancer cells; format: functional; details: CNS cell; for CC50: read-out: LC50 (the source's name)
A498 = assay: Antiproliferative activity against human A498 cells assessed as growth inhibition at 10 uM relative to control; format: functional; details: read-out: GI; procedure, shortened: as §2
HCT-15 = assay: Antiproliferative activity against human HCT-15 cells assessed as growth inhibition at 10 uM relative to control; format: functional; details: read-out: GI; procedure, shortened: as §2
ACHN = assay: Antiproliferative activity against human ACHN cells assessed as growth inhibition at 10 uM relative to control; format: functional; details: read-out: GI; procedure, shortened: as §2
[2] = Antiproliferative activity against human ovarian cancer cells; format: functional; details: Ovarian cancer cell line; for CC50: read-out: LC50 (the source's name)
Hs-578T = assay: Antiproliferative activity against human Hs-578T cells assessed as growth inhibition at 10 uM relative to control; format: functional; details: read-out: GI; procedure, shortened: as §2
[3] = Antiproliferative activity against human Non-small cell lung cancer cells; format: functional; details: Non-small cell lung cancer cell line; for CC50: read-out: LC50 (the source's name)
SF-268 = assay: Antiproliferative activity against human SF-268 cells assessed as growth inhibition at 10 uM relative to control; format: functional; details: read-out: GI; procedure, shortened: as §2
HL-60(TB) = assay: Antiproliferative activity against human HL-60(TB) cells assessed as growth inhibition at 10 uM relative to control; format: functional; details: read-out: GI
UACC-62 = assay: Antiproliferative activity against human UACC-62 cells assessed as growth inhibition at 10 uM relative to control; format: functional; procedure, shortened: as §1
SK-MEL-2 = assay: Antiproliferative activity against human SK-MEL-2 cells assessed as growth inhibition at 10 uM relative to control; format: functional; details: read-out: GI; procedure, shortened: as §2
SK-OV-3 = assay: Antiproliferative activity against human SK-OV-3 cells assessed as growth inhibition at 10 uM relative to control; format: functional; details: read-out: GI; procedure, shortened: as §1
HCC 2998 = assay: Antiproliferative activity against human HCC 2998 cells assessed as growth inhibition at 10 uM relative to control; format: functional; details: read-out: GI; procedure, shortened: as §2
KM12 = assay: Antiproliferative activity against human KM12 cells assessed as growth inhibition at 10 uM relative to control; format: functional; details: read-out: GI; procedure, shortened: as §2
NCI-H322M = assay: Antiproliferative activity against human NCI-H322M cells assessed as growth inhibition at 10 uM relative to control; format: functional; details: read-out: GI; procedure, shortened: as §2
[4] = Antiproliferative activity against human colon cancer cells; format: functional; details: Colon cancer cell line
HEK293 [5] = assay: Cytotoxicity against human HEK293 cells at 10^-5 M incubated for 24 hrs by MTT assay relative to control; format: cell-based; details: hek293, 24 h, 10 µM
Procedure, shortened: (§3)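 HEK293 cells grown in low-glucose DMEM with 10% FBS, glutamine, penicillin/streptomycin at 37 °C, 5% CO2. Cells exposed to compound at 10^-4 to 10^-8 M for 24 h at 37 °C. MTT from 5 mg/mL stock added for 4 h at 37 °C in dark. Formazan dissolved in DMSO and read at 570 nm. % toxicity calculated relative to medium-only control wells. Three experiments, each in triplicate.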

HEK293 [6] = assay: Cytotoxicity against human HEK293 cells at 10^-6 M incubated for 24 hrs by MTT assay relative to control; format: cell-based; details: hek293, 24 h, 1 µM; procedure, shortened: as §3
HEK293 [7] = assay: Cytotoxicity against human HEK293 cells at 10^-4 M incubated for 24 hrs by MTT assay relative to control; format: cell-based; details: hek293, 24 h, 100 µM; procedure, shortened: as §3
HEK293 [8] = assay: Cytotoxicity against human HEK293 cells at 10^-7 M incubated for 24 hrs by MTT assay relative to control; format: cell-based; details: hek293, 24 h, 0.1 µM; procedure, shortened: as §3
HEK293 [9] = assay: Cytotoxicity against human HEK293 cells at 10^-8 M incubated for 24 hrs by MTT assay relative to control; format: cell-based; details: hek293, 24 h, 0.01 µM; procedure, shortened: as §3
HEK293 [10] = assay: Cytotoxicity against human HEK293 cells at 100 uM incubated for 24 hrs by MTT assay relative to control; format: cell-based; details: hek293, 24 h; procedure, shortened: as §3

Structure (SMILES): CC/C(=C(\c1ccccc1)c1ccc(OCCN(C)C)cc1)c1ccccc1 [TAMOXIFEN]
- inhibition of growth at 10 µM (UACC-257): -64.3%
- inhibition of growth at 10 µM (UO-31): 59.7%
- inhibition of growth at 10 µM (NCI/ADR-RES): 56.8%
- inhibition of growth at 10 µM (PC-3): 65.6%
- GI50 [1]: 4.04 µM
- TGI [1]: 10.6 µM
- CC50 [1]: 44.1 µM
- inhibition of growth at 10 µM (A498): 35.9%
- inhibition of growth at 10 µM (HCT-15): 92.4%
- inhibition of growth at 10 µM (ACHN): 39.4%
- GI50 [2]: 4.7 µM
- TGI [2]: 11.9 µM
- CC50 [2]: 2.78 µM
- inhibition of growth at 10 µM (Hs-578T): 39.5%
- GI50 [3]: 4.01 µM
- TGI [3]: 9.2 µM
- CC50 [3]: 2.6 µM
- inhibition of growth at 10 µM (SF-268): 43.3%
- inhibition of growth at 10 µM (HL-60(TB)): 60.4%
- growth inhibition (GI) (UACC-62): inactive
- inhibition of growth at 10 µM (SK-MEL-2): 31.5%
- inhibition of growth at 10 µM (SK-OV-3): 33.2%
- inhibition of growth at 10 µM (HCC 2998): 83.7%
- inhibition of growth at 10 µM (KM12): 75%
- inhibition of growth at 10 µM (NCI-H322M): 34%
- GI50 [4]: 1.88 µM
- TGI [4]: 5.96 µM

Structure (SMILES): C/C(=C(/c1ccccc1)c1ccc(OCC(O)CNCCN2CCOCC2)cc1)c1ccccc1 (stereo not given)
- inhibition of growth at 10 µM (UACC-257): -27.5%
- inhibition of growth at 10 µM (UO-31): 30.8%
- inhibition of growth at 10 µM (NCI/ADR-RES): 19.8%
- inhibition of growth at 10 µM (PC-3): 34.5%
- GI50 [1]: 2.81 µM
- TGI [1]: 9.9 µM
- CC50 [1]: 25.2 µM
- Activity (HEK293 [5]): 13.73%
- inhibition of growth at 10 µM (A498): 20.1%
- inhibition of growth at 10 µM (HCT-15): 95.5%
- inhibition of growth at 10 µM (ACHN): 18.6%
- Activity (HEK293 [6]): 7.04%
- GI50 [2]: 5.2 µM
- TGI [2]: 16.3 µM
- CC50 [2]: 45.8 µM
- Activity (HEK293 [7]): 15.82%
- inhibition of growth at 10 µM (Hs-578T): 29.5%
- GI50 [3]: 4.19 µM
- TGI [3]: 12.2 µM
- CC50 [3]: 36.3 µM
- inhibition of growth at 10 µM (HL-60(TB)): 71%
- inhibition of growth at 10 µM (UACC-62; read-out: GI): 37.3%
- Activity (HEK293 [8]): 5.43%
- inhibition of growth at 10 µM (SK-MEL-2): 5.09%
- inhibition of growth at 10 µM (SK-OV-3): 4.57%
- inhibition of growth at 10 µM (HCC 2998): -59.6%
- inhibition of growth at 10 µM (KM12): 45.7%
- inhibition of growth at 10 µM (NCI-H322M): 27.3%
- Activity (HEK293 [9]): 4.74%
- Activity (HEK293 [10]): 20%
- GI50 [4]: 2.06 µM
- LC50 [4]: 13.8 µM
- TGI [4]: 5.51 µM
